{"data": "Assay results of several laboratories", "target": "Calcium/calmodulin-dependent protein kinase type 1 (CAMK1, Homo sapiens, UniProt Q14012)"}
{"SMILES": "O=C(O)[C@@H]1[C@@H](Cn2nnc3ccccc3c2=O)CC[C@H]1C(=O)c1ccc(OCCC2CCOCC2)cc1", "assay": "cell-free assay, competition with immobilised ligand", "conditions": "1 µM", "measurement": "remaining binding", "value": "92%"}
{"SMILES": "COc1cc2c(Nc3ccc(Br)cc3F)ncnc2cc1OCC1CCN(C)CC1", "assay": "cell-free assay", "conditions": "0.5 µM", "measurement": "remaining signal", "value": "81.6%"}
{"SMILES": "COc1cc(Cl)c(C(=O)N[C@@H](CN[C@H]2CC[C@@H](N)CC2)Cc2ccc(C#N)cc2)cc1-c1ccc(CN[C@H](C)c2ccc(C)cc2)o1", "assay": "enzyme activity, inhibitor", "conditions": "1 µM", "measurement": "remaining activity", "value": "108%"}
{"SMILES": "CC(=O)N1CCC(c2ccc(C(=O)NC3=NCCN3)cc2C(F)(F)F)CC1", "assay": "cell-free assay, competition with immobilised ligand", "conditions": "1 µM", "measurement": "remaining binding", "value": "100%"}
{"SMILES": "Cn1c(=O)n(-c2ccc(C(C)(C)C#N)cc2)c2c3cc(-c4cnc5ccccc5c4)ccc3ncc21", "assay": "enzyme activity, inhibitor", "conditions": "10 µM", "measurement": "remaining activity", "value": "100%"}
{"SMILES": "O=C(Nc1cnn(-c2csc(C(=O)NC3COC3)c2)c1)Nc1ccccc1Cl", "assay": "enzyme activity, inhibitor", "conditions": "5 µM", "measurement": "remaining activity", "value": "87.1%"}
{"SMILES": "CCCS(=O)(=O)Nc1ccc(F)c(C(=O)c2c[nH]c3ncc(-c4ccc(Cl)cc4)cc23)c1F", "assay": "enzyme activity, inhibitor", "conditions": "1 µM", "measurement": "inhibition", "value": "< 10%"}
{"SMILES": "CCCOc1ccc(OC)c(F)c1C(=O)c1ccc(C(=O)N[C@@H]2CNC[C@H]2NC(=O)c2ccc3[nH]ncc3c2)cc1", "assay": "enzyme activity, inhibitor", "conditions": "10 µM", "measurement": "remaining activity", "value": "34%"}
{"SMILES": "Cc1cc(-n2nc(Cc3cc(F)cc(C(F)(F)F)c3)nc2C)ccc1C(N)=O", "assay": "cell-free assay, competition with immobilised ligand", "conditions": "1 µM", "measurement": "remaining binding", "value": "90%"}
{"SMILES": "Cc1ccc(Nc2nccc(N(C)c3ccc4c(C)n(C)nc4c3)n2)cc1S(N)(=O)=O", "assay": "enzyme activity, inhibitor", "conditions": "10 µM", "measurement": "inhibition", "value": "52%"}
{"SMILES": "c1ccc(CNc2nc(N3CCOc4ccccc43)nc3c2CCCC3)cc1", "assay": "target engagement in cells, inhibitor, chemoproteomics", "conditions": "20 mM", "measurement": "inhibition", "value": "1.2%"}
{"SMILES": "Cc1nc(N2CC[C@@H](O)C2)ncc1-c1cc(C(F)(F)F)cc2[nH]ncc12", "assay": "cell-free assay, competition with immobilised ligand", "conditions": "1 µM", "measurement": "remaining binding", "value": "100%"}
{"SMILES": "CC(C)(C)C(=O)c1sc(NC2CCCCC2)nc1N", "assay": "enzyme activity, inhibitor", "conditions": "10 µM", "measurement": "remaining activity", "value": "109%"}
{"SMILES": "COc1cc(-c2cc(-c3ccc(N4CCNCC4)cc3)cnc2C)cc(OC)c1OC", "assay": "enzyme activity, inhibitor", "conditions": "0.1 µM", "measurement": "inhibition", "value": "1%"}
{"SMILES": "O=C1Nc2ccc(Cl)cc2C1=Cc1cc(Cl)c(O)c(Cl)c1", "assay": "cell-free assay", "conditions": "0.5 µM", "measurement": "remaining signal", "value": "94.9%"}
{"SMILES": "Cc1cc(NC(=O)c2cccc3cc(-c4cccc5[nH]nc(N)c45)ccc23)ccc1F", "assay": "enzyme activity, inhibitor", "conditions": "0.1 µM", "measurement": "activity vs control", "value": "116%"}
{"SMILES": "Nc1nc(Nc2ccccc2)sc1C(=O)c1c(F)cccc1F", "assay": "enzyme activity, inhibitor", "conditions": "10 µM", "measurement": "remaining activity", "value": "55%"}
{"SMILES": "CNC(=O)c1cc(Oc2ccc(NC(=O)Nc3ccc(Cl)c(C(F)(F)F)c3)cc2)ccn1", "assay": "enzyme activity, inhibitor", "conditions": "10 µM", "measurement": "inhibition", "value": "9%"}
{"SMILES": "O=C(Nc1cnn(-c2csc(C(=O)NC3COC3)c2)c1)Nc1c(F)cccc1Cl", "assay": "enzyme activity, inhibitor", "conditions": "5 µM", "measurement": "remaining activity", "value": "98%"}
{"SMILES": "COc1cc(Nc2cnc(C#N)c(O[C@H](C)CN(C)C)n2)ncc1-c1cnn(C)c1", "assay": "enzyme activity, inhibitor, radiometric", "conditions": "10 µM", "measurement": "remaining activity", "value": "95%"}
{"SMILES": "NS(=O)(=O)c1cc(NC(=O)Cc2ccccc2)ccc1Oc1cccc(Cl)c1", "assay": "cell-free assay, competition with immobilised ligand", "conditions": "1 µM", "measurement": "remaining binding", "value": "90%"}
{"SMILES": "CC(C)(O)[C@H]1CC[C@H](Nc2ccc3ncc(-c4cccc(C(F)(F)F)c4)n3n2)CC1", "assay": "enzyme activity, inhibitor", "conditions": "1 µM", "measurement": "remaining activity", "value": "100%"}
{"SMILES": "CS(=O)(=O)N1CCCC(NC(=O)[C@H](CCC2CCCCC2)NC(=O)c2ccc(CNc3ncnc4c3nnn4-c3ccccc3)cc2)C1 (stereo partly drawn)", "assay": "cell-free assay, competition with immobilised ligand", "conditions": "0.1 µM", "measurement": "remaining binding", "value": "96%"}
{"SMILES": "COc1cc2ncnc(Nc3ccc(F)c(Cl)c3)c2cc1OCCCN1CCOCC1", "assay": "cell-free assay", "conditions": "0.5 µM", "measurement": "remaining signal", "value": "102%"}
{"SMILES": "FC(F)c1nc2ccccc2n1-c1nc(N2CCOCC2)nc(N2CCOCC2)n1", "assay": "enzyme activity, inhibitor", "conditions": "10 µM", "measurement": "remaining activity", "value": "114%"}
{"SMILES": "O=C(Nc1cccnn1)N1CC(C/C=C/c2cncc(Oc3ccc(C(F)(F)F)cn3)n2)C1", "assay": "cell-free assay, competition with immobilised ligand", "conditions": "1 µM", "measurement": "remaining binding", "value": "100%"}
{"SMILES": "CCN(CC)CCNC(=O)c1c(C)[nH]c(/C=C2\\C(=O)Nc3ccc(F)cc32)c1C", "assay": "enzyme activity, inhibitor", "conditions": "0.3 µM", "measurement": "inhibition", "value": "21%"}
{"SMILES": "CS(=O)(=O)c1cc(C2(NC(=O)c3cncc4c3cnn4-c3ccc(F)cc3)CC2)ccn1", "assay": "cell-free assay, competition with immobilised ligand", "conditions": "1 µM", "measurement": "remaining binding", "value": "65%"}
{"SMILES": "CN1CC(Oc2cnc(C#N)cc2-c2ccn3nc(NC(=O)C4CC4)cc3c2)C1", "assay": "enzyme activity, inhibitor", "conditions": "1 µM", "measurement": "inhibition", "value": "1%"}
{"SMILES": "CCN(CC)c1ccc(C2=NNC(=O)CC2C)cc1[N+](=O)[O-] (stereo not drawn)", "assay": "enzyme activity, inhibitor", "conditions": "10 µM", "measurement": "remaining activity", "value": "89%"}
